Measured values of several laboratories.
Each line is one published result; the experiments were not run side by side.
SLC22A8: Organic anion transporter 3 (SLC22A8, Homo sapiens, UniProt Q8TCC7)

CCCCNc1cc(C(=O)O)cc(S(N)(=O)=O)c1Oc1ccccc1 — inhibition (SLC22A8; transporter uptake, inhibitor, radiometric; 200 µM, 1 h, oocytes): 97%
CCc1nc2c(C)cc(N3CCN(CC(=O)N4CC(O)C4)CC3)cn2c1N(C)c1nc(-c2ccc(F)cc2)c(C#N)s1 — AUC(0-inf) (human, plasma; oral, 1500 mg, single dose, fed, healthy volunteers): 168000 ng·h/mL
CC(=O)O[C@H]1C(=O)[C@@]2(C)[C@H]([C@H](OC(=O)c3ccccc3)[C@]3(O)C[C@H](OC(=O)[C@H](O)[C@@H](NC(=O)c4ccccc4)c4ccccc4)C(C)=C1C3(C)C)[C@]1(OC(C)=O)CO[C@@H]1C[C@@H]2O — IC50 (Bel-7402; cell growth or viability, MTT; 48 h): 28.2 µM
CC(C)(C)c1ccc(O)c(CN(Cc2cc(C(C)(C)C)ccc2O)C2CCC(NC(N)=O)CC2)c1 (stereo not shown) — tissue/plasma ratio (male C57BL/6 mouse, brain; intraperitoneal, 5 mg/kg, single dose): 0.68
CC(C)n1cc(C#N)c2cc(-n3cc(C(=O)O)cn3)ccc21 — AUC(0-t) (human, plasma; oral, 200 mg, single dose, fed): 43700 ng·h/mL
CC(C)(O)c1ccccc1-c1ccc2[nH]c(/C=C/c3ccc(C(F)(F)F)cc3)nc2c1 — AUC(0-t) (male human, plasma; oral, 5 mg, single dose, fasted, healthy volunteers): 971 ng·h/mL
CON=C(N)c1ccc(-c2ccc(-c3ccc(C(N)=NOC)cc3)o2)cc1 — Km (Cytochrome P450 4F3 (CYP4F3, Homo sapiens, UniProt Q08477); enzyme activity, substrate): 3.2 µM
COc1ccc([C@@H]2CN(C(=O)[C@@H](O)CO)C[C@@]2(C)[C@@H](C)O)cc1OC1CN(c2ccc(C)cn2)C1 — AUC(0-inf) (human, plasma; oral, 20 mg, single dose, healthy volunteers): 4090 ng·h/mL
O=C(O)CSc1nnc(Br)n1-c1ccc(C2CC2)c2ccccc12 — inhibition (SLC22A8; transporter uptake, inhibitor, radiometric; 5 µM, 1 h, oocytes): 64%
CN(C(=O)n1cnc(-c2ccc[n+]([O-])c2)c1)C1CCCCC1 — inhibition (SLC22A8; transporter uptake, inhibitor; HEK293; 3 µg/mL): 10%
